Test results published in ChEMBL document CHEMBL4038284, “Synthesis of novel quinoline-based 4,5-dihydro-1H-pyrazoles as potential anticancer, antifungal, antibacterial and antiprotozoal agents” (Eur J Med Chem, 2017).
Values after ≈ are worked out from the molar mass of the structure shown. Active and inactive are the calls of the source. The rule behind the calls is not given here.

What was measured:
Staphylococcus aureus = assay: Antibacterial activity against methicillin-sensitive Staphylococcus aureus ATCC 25923 after 24 hrs by resazurin dye based microdilution assay; type: functional; settings: ATCC 25923, 24 h
Summary of the method: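 MIC taken as the lowest concentration giving visible inhibition and/or by resazurin (1 mg/mL). Gentamicin was the control. Run in duplicate, repeated at least three times.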

CCRF-CEM = assay: Growth inhibition of human CCRF-CEM cells incubated for 48 hrs by sulforhodamine B assay; type: functional; settings: for CC50: read-out: LC50 (the source's name)
Summary of the method: (§1)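 NCI 60-line screen. Cells in RPMI-1640 with 5% FBS and 2 mM L-glutamine, preincubated 24 h, then time-zero plates TCA-fixed. Compounds from DMSO stocks given at five final concentrations (100, 10, 1.0, 0.1, 0.01 µM) for 48 h at 37 °C, 5% CO2. Cells fixed with 10% TCA, SRB-stained, read at 515 nm. GI50 is the concentration giving 50% lower net protein increase versus control.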

OVCAR-5 [1] = assay: Growth inhibition of human OVCAR5 cells at 10 uM incubated for 48 hrs by sulforhodamine B assay; type: functional, cell-based
Summary of the method: (§2)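 NCI 60-line panel, single 10 μM dose. Cells were grown in RPMI-1640 with 5% FBS and 2 mM L-glutamine and pre-incubated 24 h before compound addition (DMSO stock). Exposure was 48 h at 37 °C, 5% CO2. Cells were fixed with cold TCA (10% final), stained with 0.4% SRB, bound dye dissolved in 10 mM Tris base, A515 read. Growth was taken relative to time-zero and untreated control plates.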

NCI-H522 = assay: Growth inhibition of human NCI-H522 cells incubated for 48 hrs by sulforhodamine B assay; type: functional; settings: NCI-H522, 48 h; for CC50: read-out: LC50 (the source's name); summary of the method: as §1
PC-3 = assay: Growth inhibition of human PC3 cells incubated for 48 hrs by sulforhodamine B assay; type: functional; settings: PC-3, 48 h
Summary of the method: (§3)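 Five-dose NCI SRB assay at 100, 10, 1.0, 0.1 and 0.01 μM for 48 h at 37 °C, 5% CO2. Medium was RPMI-1640 with 5% FBS and 2 mM glutamine. Time-zero plates were TCA-fixed at compound addition, A515 read after SRB staining. GI50 was solved from [(Ti−Tz)/(C−Tz)]×100 = 50. Values beyond the tested range are given as > or <.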

A549 = assay: Growth inhibition of human A549/ATCC cells incubated for 48 hrs by sulforhodamine B assay; type: functional; settings: A549, 48 h; summary of the method: as §1
Cryptococcus neoformans = assay: Growth inhibition of Cryptococcus neoformans ATCC 32264 at 62.5 ug/ml incubated for 48 hrs under dark condition by broth microdilution method relative to control; type: functional; settings: ATCC 32264, 48 h, read-out: GI
Summary of the method: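 CLSI M27-A3 broth microdilution in RPMI-1640, DMSO ≤1%. Inoculum 1-5 × 10^3 CFU/mL. Incubated 48 h at 30 °C, dark. % inhibition = 100 − (OD405 test − sterility control)/(OD405 growth control − sterility control), with growth and sterility control wells. Triplicate.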

SK-MEL-5 = assay: Growth inhibition of human SK-MEL-5 cells incubated for 48 hrs by sulforhodamine B assay; type: functional; settings: SK-MEL-5, 48 h; for CC50: read-out: LC50 (the source's name); summary of the method: as §1
RXF 393 = assay: Growth inhibition of human RXF393 cells incubated for 48 hrs by sulforhodamine B assay; type: functional; settings: RXF 393, 48 h; summary of the method: as §3
K562 = assay: Growth inhibition of human K562 cells incubated for 48 hrs by sulforhodamine B assay; type: functional; settings: K562, 48 h; for CC50: read-out: LC50 (the source's name); summary of the method: as §1
NCI-H460 [2] = assay: Growth inhibition of human NCI-H460 cells incubated for 48 hrs by sulforhodamine B assay; type: functional; settings: NCI-H460, 48 h; summary of the method: as §3
SF-539 = assay: Growth inhibition of human SF539 cells incubated for 48 hrs by sulforhodamine B assay; type: functional; settings: SF-539, 48 h
Summary of the method: (§4)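 NCI-60 panel cells grown in RPMI-1640 with 5% FBS and 2 mM L-glutamine, preincubated 24 h at 37 °C/5% CO2. Time-zero plates were TCA-fixed at compound addition. DMSO stocks were diluted in medium and tested at five final concentrations (100, 10, 1.0, 0.1, 0.01 µM) for 48 h. Cells were TCA-fixed, stained with SRB and read at 515 nm. GI50 = 50% lower net protein increase versus control.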

LOX IMVI = assay: Growth inhibition of human LOXIMVI cells incubated for 48 hrs by sulforhodamine B assay; type: functional; summary of the method: as §3
786-0 = assay: Growth inhibition of human 786-0 cells incubated for 48 hrs by sulforhodamine B assay; type: functional; settings: 786-0, 48 h
Summary of the method: (§5)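 NCI five-dose SRB assay (100, 10, 1.0, 0.1, 0.01 µM) with 48 h exposure in RPMI-1640 with 5% FBS and 2 mM L-glutamine. Cells fixed with TCA and stained with SRB, read at 515 nm. GI50 is the concentration where [(Ti−Tz)/(C−Tz)]×100 = 50.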

UACC-257 = assay: Growth inhibition of human UACC257 cells incubated for 48 hrs by sulforhodamine B assay; type: functional; settings: UACC-257, 48 h; summary of the method: as §4
HOP-62 = assay: Growth inhibition of human HOP62 cells incubated for 48 hrs by sulforhodamine B assay; type: functional; settings: HOP-62, 48 h; summary of the method: as §5
MDA-MB-231 = assay: Growth inhibition of human MDA-MB-231 cells incubated for 48 hrs by sulforhodamine B assay; type: functional; settings: MDA-MB-231, 48 h; summary of the method: as §3
NCI-H460 [3] = assay: Growth inhibition of human NCI-H460 cells at 10 uM incubated for 48 hrs by sulforhodamine B assay; type: functional, cell-based; summary of the method: as §2
MDA-MB-468 = assay: Growth inhibition of human MDA-MB-468 cells incubated for 48 hrs by sulforhodamine B assay; type: functional; settings: MDA-MB-468, 48 h; summary of the method: as §3
SR = assay: Growth inhibition of human SR cells incubated for 48 hrs by sulforhodamine B assay; type: functional; settings: for CC50: read-out: LC50 (the source's name); summary of the method: as §1
T47D = assay: Growth inhibition of human T47D cells incubated for 48 hrs by sulforhodamine B assay; type: functional; summary of the method: as §4
KM12 = assay: Growth inhibition of human KM12 cells incubated for 48 hrs by sulforhodamine B assay; type: functional; settings: KM12, 48 h; summary of the method: as §3
ACHN = assay: Growth inhibition of human ACHN cells incubated for 48 hrs by sulforhodamine B assay; type: functional; settings: for CC50: read-out: LC50 (the source's name); summary of the method: as §1
SNB-75 = assay: Growth inhibition of human SNB75 cells incubated for 48 hrs by sulforhodamine B assay; type: functional; settings: SNB-75, 48 h; for CC50: read-out: LC50 (the source's name); summary of the method: as §1
HCC 2998 = assay: Growth inhibition of human HCC2998 cells incubated for 48 hrs by sulforhodamine B assay; type: functional; settings: HCC 2998, 48 h; summary of the method: as §1
OVCAR-5 [4] = assay: Growth inhibition of human OVCAR5 cells incubated for 48 hrs by sulforhodamine B assay; type: functional; settings: OVCAR-5, 48 h; for CC50: read-out: LC50 (the source's name); summary of the method: as §1
[5] = read-out: LC50 (the source's name)

## COc1ccc(C2=NN(C=O)C(c3cccc(Nc4ccnc5cc(Cl)ccc45)c3)C2)cc1 (centres undefined)
Staphylococcus aureus
  MIC: > 1000 µg/mL
CCRF-CEM
  GI50: 2140 nM
  CC50: > 100 µM
OVCAR-5 [1]
  growth inhibition (GI): Active
NCI-H522
  GI50: 1330 nM
  CC50: 61.9 µM
PC-3
  GI50: 2870 nM
PC-3; [5]
  CC50: > 100 µM
A549
  GI50: 4630 nM
  LC50 (concentration giving 50% net cell kill): > 100 µM
Cryptococcus neoformans
  inhibition of growth at 62.5 µg/mL: 43.5%
SK-MEL-5
  GI50: 920 nM
  CC50: 17.4 µM
RXF 393
  GI50: 1660 nM
RXF 393; [5]
  CC50: 59.2 µM
K562
  GI50: 510 nM
  CC50: > 100 µM
NCI-H460 [2]
  GI50: 2730 nM
NCI-H460 [2]; [5]
  CC50: > 100 µM
SF-539
  GI50: 2340 nM
SF-539; [5]
  CC50: 39.7 µM
LOX IMVI
  GI50: 2520 nM
LOX IMVI; [5]
  CC50: 39 µM
786-0
  GI50: 3430 nM
  LC50: 79.8 µM
UACC-257
  GI50: 3060 nM
UACC-257; [5]
  CC50: > 100 µM
HOP-62
  GI50: 2110 nM
HOP-62; [5]
  CC50: 67.7 µM
MDA-MB-231
  GI50: 4000 nM
MDA-MB-231; [5]
  CC50: > 100 µM
NCI-H460 [3]
  growth inhibition (GI): Active
MDA-MB-468
  GI50: 420 nM
MDA-MB-468; [5]
  CC50: 63.8 µM
SR
  GI50: 580 nM
  CC50: > 100 µM
T47D
  GI50: 1390 nM
T47D; [5]
  CC50: > 100 µM
KM12
  GI50: 2180 nM
KM12; [5]
  CC50: > 100 µM
ACHN
  GI50: 4590 nM
  CC50: > 100 µM
SNB-75
  GI50: 2560 nM
  CC50: > 100 µM
HCC 2998
  GI50: 11.7 µM
HCC 2998; [5]
  CC50: > 100 µM
OVCAR-5 [4]
  GI50: 11.3 µM
  CC50: > 100 µM

## Clc1ccc(C2=NN(c3ccc(Cl)cc3)C(c3cccc(Nc4ccnc5cc(Cl)ccc45)c3)C2)cc1 (centres undefined)
Staphylococcus aureus
  MIC: > 1000 µg/mL
OVCAR-5 [1]
  growth inhibition (GI): inactive
Cryptococcus neoformans
  inhibition of growth at 62.5 µg/mL: 25.8%
NCI-H460 [3]
  growth inhibition (GI): inactive

## COc1cccc2c1C(=O)c1c(O)c3c(c(O)c1C2=O)C[C@@](O)(C(=O)CO)C[C@@H]3O[C@H]1C[C@H](N)[C@H](O)[C@H](C)O1 [DOXORUBICIN]
CCRF-CEM
  GI50: 80 nM
  CC50: 100 µM
NCI-H522
  GI50: 30 nM
  CC50: 2.8 µM
PC-3
  GI50: 320 nM
A549
  GI50: 60 nM
SK-MEL-5
  GI50: 80 nM
  CC50: 0.49 µM
RXF 393
  GI50: 100 nM
K562
  GI50: 190 nM
  CC50: 100 µM
NCI-H460 [2]
  GI50: 20 nM
SF-539
  GI50: 120 nM
LOX IMVI
  GI50: 70 nM
786-0
  GI50: 130 nM
UACC-257
  GI50: 140 nM
HOP-62
  GI50: 70 nM
MDA-MB-231
  GI50: 510 nM
MDA-MB-468
  GI50: 50 nM
SR
  GI50: 30 nM
  CC50: 100 µM
T47D
  GI50: 60 nM
KM12
  GI50: 270 nM
ACHN
  GI50: 80 nM
  CC50: 100 µM
SNB-75
  GI50: 70 nM
  CC50: 3.3 µM
HCC 2998
  GI50: 0.26 µM
OVCAR-5 [4]
  GI50: 0.41 µM
  CC50: 100 µM

## COc1ccc(C2=NN(c3ccccc3)C(c3cccc(Nc4ccnc5cc(Cl)ccc45)c3)C2)cc1 (centres undefined)
Staphylococcus aureus
  MIC: > 1000 µg/mL
OVCAR-5 [1]
  growth inhibition (GI): inactive
Cryptococcus neoformans
  inhibition of growth at 62.5 µg/mL: 10.6%
NCI-H460 [3]
  growth inhibition (GI): inactive

## COc1cc(C2=NN(c3ccc(Cl)cc3)C(c3cccc(Nc4ccnc5cc(Cl)ccc45)c3)C2)cc(OC)c1OC (centres undefined)
Staphylococcus aureus
  MIC: > 1000 µg/mL
OVCAR-5 [1]
  growth inhibition (GI): inactive
Cryptococcus neoformans
  inhibition of growth at 62.5 µg/mL: 17.1%
NCI-H460 [3]
  growth inhibition (GI): inactive

## Clc1ccc(C2=NN(c3ccccc3)C(c3cccc(Nc4ccnc5cc(Cl)ccc45)c3)C2)cc1 (centres undefined)
Staphylococcus aureus
  MIC: > 1000 µg/mL
OVCAR-5 [1]
  growth inhibition (GI): inactive
Cryptococcus neoformans
  inhibition of growth at 62.5 µg/mL: 0%
NCI-H460 [3]
  growth inhibition (GI): inactive

## Clc1ccc(C2=NN(c3cc(Cl)cc(Cl)c3)C(c3cccc(Nc4ccnc5cc(Cl)ccc45)c3)C2)cc1 (centres undefined)
Staphylococcus aureus
  MIC: > 1000 µg/mL
OVCAR-5 [1]
  growth inhibition (GI): inactive
Cryptococcus neoformans
  inhibition of growth at 62.5 µg/mL: 1.2%
NCI-H460 [3]
  growth inhibition (GI): inactive

## O=Cc1cccc(Nc2ccnc3cc(Cl)ccc23)c1
Staphylococcus aureus
  MIC: 62.5 µg/mL (≈ 221 µM)
Cryptococcus neoformans
  inhibition of growth at 62.5 µg/mL: 19.6%

## COc1ccc(C2=NN(c3ccc(Cl)cc3)C(c3cccc(Nc4ccnc5cc(Cl)ccc45)c3)C2)cc1 (centres undefined)
Staphylococcus aureus
  MIC: > 1000 µg/mL
OVCAR-5 [1]
  growth inhibition (GI): inactive
Cryptococcus neoformans
  inhibition of growth at 62.5 µg/mL: 14.1%
NCI-H460 [3]
  growth inhibition (GI): inactive
